In ChEMBL document CHEMBL4715702, “Overcoming multidrug resistance by targeting mitochondria with NO-donating doxorubicins” (Bioorg Med Chem, 2016):
Calls of active or inactive are those of the source. The rule behind the calls is not given here.

Tests used:
[1] = Prodrug release in doxorubicin-resistant human HT-29 cells assessed as increase in NO level by measuring induction of P-glycoprotein nitration in plasma membrane at 5 uM incubated for 24 hrs by western blot analysis; format: cell membranes, Cell membrane; details: ht-29, 24 h
Outline: (§1)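 Cells 24 h with 5 µmol/L compound. Plasma-membrane proteins isolated by surface biotinylation, 50 µg run on SDS-PAGE, probed for Pgp with pancadherin loading control; nitration detected by Western blot, peroxidase secondary and chemiluminescence. Representative of three experiments.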

[2] = Prodrug release in human HT-29 cells assessed as increase in NO level by measuring induction of P-glycoprotein nitration in plasma membrane at 5 uM incubated for 24 hrs by western blot analysis; format: cell membranes, Cell membrane; details: ht-29, 24 h; outline: as §1
[3] = Prodrug release in human HT-29 cells assessed as increase in NO level by measuring nitrite release at 5 uM incubated for 24 hrs by spectrophotometric analysis; format: ADME, cell-based; details: ht-29, 24 h
Outline: (§2)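 After 24 h culture with 5 µmol/L compound, medium mixed 1:1 with Griess reagent, 10 min 37°C in dark, absorbance 540 nm. Cell-free blank subtracted; nitrite expressed as nmol/mg cell protein. HT29/dx maintained in 200 nmol/L DOXO. Triplicate, mean ± SD (n = 3).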

[4] = Prodrug release in doxorubicin-resistant human HT-29 cells assessed as increase in NO level by measuring nitrite release at 5 uM incubated for 24 hrs by spectrophotometric analysis; format: ADME, cell-based; details: ht-29, 24 h; outline: as §2
[5] = Prodrug release in human HT-29 cells assessed as increase in NO level by measuring plasma membrane associated MRP1/BCRP nitration mediated drug uptake at 5 uM incubated for 24 hrs by spectrofluorometric analysis; format: ADME, cell membranes; details: ht-29, 24 h
Outline: (§3)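 Cells 24 h with 5 µmol/L compound; DOXO in whole-cell lysates measured fluorimetrically (ex 475/em 553 nm), cell-free blank subtracted, converted to nmol DOXO/mg protein by calibration curve. Triplicate, mean ± SD.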

[6] = Prodrug release in doxorubicin-resistant human HT-29 cells assessed as increase in NO level by measuring plasma membrane associated MRP1/BCRP nitration mediated drug uptake at 5 uM incubated for 24 hrs by spectrofluorometric analysis; format: ADME, cell membranes; details: ht-29, 24 h; outline: as §3
[7] = test system: HT-29; experiment: Cytotoxicity against doxorubicin-resistant human HT-29 cells assessed as LDH release at 5 uM incubated for 24 hrs; format: functional, cell-based
Outline: (§4)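 Extracellular medium spun 12,000 × g 5 min; cells detached, sonicated in 82.3 mmol/L triethanolamine phosphate-HCl pH 7.6. LDH activity read in medium and lysate at 340 nm over 6 min, as µmol NADH oxidized/min/dish; extracellular LDH given as % of total dish activity. Compounds from DMSO stock, 5 µM final, 1% DMSO; controls 1% DMSO. Triplicate, mean ± SD.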

[8] = test system: HT-29; experiment: Cytotoxicity against human HT-29 cells assessed as LDH release at 5 uM incubated for 24 hrs; format: functional, cell-based; outline: as §4
[9] = Stability of the compound assessed as human serum esterase-mediated compound hydrolysis by measuring half life at 100 uM by RP-HPLC analysis; format: ADME, cell-free
Outline: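 Compound from 10 mM DMSO stock added to human male AB serum preheated to 37 °C, 100 µM final, incubated at 37 ± 0.5 °C. Aliquots deproteinized with acetonitrile/0.1% HCOOH, centrifuged, filtered. Parent and degradation products quantified by RP-HPLC (234 and 480 nm) against 1–100 µM calibration. At least triplicate.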

[10] = test system: HT-29; experiment: Induction of apoptosis in doxorubicin-resistant human HT29 cells assessed as activation of caspase 3 using DEVD-AMC substrate at 5 uM incubated for 24 hrs by fluorescence based assay; format: functional, cell-based
Outline: (§5)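 Cells 24 h in 5 µmol/L compound or fresh medium, lysed in HEPES/KOH buffer pH 7.5. 20 µg lysate incubated 1 h at 37°C with 20 µmol/L LEHD-AMC (caspase 9) or DEVD-AMC (caspase 3) in HEPES/CHAPS/sucrose/DTT buffer pH 7.5. Stopped with ice-cold 0.1% TCA; AMC fluorescence ex 380/em 460 nm, converted to nmol AMC/µg protein via AMC standards. Triplicate.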

[11] = test system: HT-29; experiment: Induction of apoptosis in human HT29 cells assessed as activation of caspase 3 using DEVD-AMC substrate at 5 uM incubated for 24 hrs by fluorescence based assay; format: functional, cell-based; outline: as §5
[12] = test system: HT-29; experiment: Induction of apoptosis in doxorubicin-resistant human HT29 cells assessed as activation of caspase 9 using LEHD-AMC substrate at 5 uM incubated for 24 hrs by fluorescence based assay; format: functional, cell-based; outline: as §5
[13] = test system: HT-29; experiment: Induction of apoptosis in human HT29 cells assessed as activation of caspase 9 using LEHD-AMC substrate at 5 uM incubated for 24 hrs by fluorescence based assay; format: functional, cell-based; outline: as §5
[14] = test system: H9c2; experiment: Cardiotoxicity against rat H9c2 cells assessed as LDH release at 5 uM incubated for 24 hrs; format: toxicity, cell-based; details: h9c2, 24 h; outline: as §4
[15] = test system: HT-29; experiment: Upregulation of iNOS protein expression in human HT-29 cells; format: functional, cell-based
Outline: (§6)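 HT29 and HT29/dx cells incubated 24 h with compound or fresh medium; lysed in MLB buffer pH 7.5, sonicated, centrifuged 13,000 x g 10 min 4°C; iNOS detected in whole-cell lysate by Western blotting.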

[16] = test system: HT-29; experiment: Upregulation of iNOS protein expression in doxorubicin-resistant human HT-29 cells; format: functional, cell-based; outline: as §6
[17] = Prodrug release in human HT-29 cells assessed as increase in NO level by measuring mitochondria associated MRP1/BCRP/P-gp nitration mediated drug uptake at 5 uM incubated for 24 hrs by spectrofluorometric analysis; format: ADME; details: ht-29, 24 h
Outline: (§7)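 Cells 24 h with 5 µmol/L compound; mitochondrial fractions isolated (porin check by immunoblot), DOXO measured fluorimetrically (ex 475/em 553 nm) with blank subtraction and calibration curve; expressed as nmol DOXO/mg mitochondrial protein. Triplicate, mean ± SD.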

[18] = Prodrug release in doxorubicin-resistant human HT-29 cells assessed as increase in NO level by measuring mitochondria associated MRP1/BCRP/P-gp nitration mediated drug uptake at 5 uM incubated for 24 hrs by spectrofluorometric analysis; format: ADME; details: ht-29, 24 h; outline: as §7
[19] = Prodrug release in human HT-29 cells assessed as increase in NO level by measuring induction of P-glycoprotein nitration in mitochondria at 5 uM incubated for 24 hrs by western blot analysis; details: ht-29, 24 h
Outline: (§8)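 Cells 24 h with 5 µmol/L compound. Mitochondrial extracts, 10 µg protein, run on SDS-PAGE and probed for Pgp, porin as loading control; nitration detected by Western blot with peroxidase secondary and chemiluminescence. Representative of three experiments.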

[20] = Prodrug release in doxrubicin-resistant human HT-29 cells assessed as increase in NO level by measuring induction of P-glycoprotein nitration in mitochondria at 5 uM incubated for 24 hrs by western blot analysis; details: ht-29, 24 h; outline: as §8

Question: What does the source list for COc1cccc2c1C(=O)c1c(O)c3c(c(O)c1C2=O)C[C@@](O)(C(=O)COC(=O)C(C)(C)CO[N+](=O)[O-])C[C@@H]3O[C@H]1C[C@H](N)[C@H](O)[C@H](C)O1.Cl?
Answer: Activity [1]: Not Active; Activity [2]: Not Active; Drug metabolism [3]: Metabolite_Detected; Drug metabolism [4]: Metabolite_Detected; Drug uptake [5]: Active; Drug uptake [6]: Active; Activity [7]: Active; Activity [8]: Active; half-life at 100 µM [9]: 21.7 h; Activity [10]: Active; Activity [11]: Active; Activity [12]: Active; Activity [13]: Active; Activity [14]: Non-Toxic; Activity [15]: Active; Activity [16]: Active; Drug uptake [17]: Active; Drug uptake [18]: Active; Activity [19]: Active; Activity [20]: Active
